Test system: not listed separately
Assay: Intrinsic clearance in human liver microsomes at 1 uM after 30 mins by reverse phase HPLC analysis in presence of NADPH
Assay type: ADME
Conditions: read-out: CLH
Summary of the method: (§1)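 Reactions were stopped with MeCN after 0 or 30 min. Samples were analysed by reverse-phase HPLC–tandem MS to give intrinsic clearance (µl/min/mg).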

| microsomal CLint at 1 µM [µL/min/mg] | Structure (SMILES) |
| --- | --- |
| < 14 | NC(=O)c1sc(-c2ccnc(N)n2)nc1-c1ccccc1F |
| < 14 | NC(=O)c1sc(-c2ccnc(N)n2)nc1-c1cc(F)ccc1F |
| 23 | CN(C)c1nc(-c2ccnc(N)n2)sc1C(N)=O |
| 67 | NC(=O)c1sc(-c2ccnc(N)n2)nc1-c1cc(Cl)cc(Cl)c1 |

Further lines, the compound ahead of its results:

| Structure (SMILES) | microsomal CLint at 1 µM [µL/min/mg] |
| --- | --- |
| Cc1ccc(-c2nc(-c3ccnc(N)n3)sc2C(N)=O)c(Cl)c1 | < 14 |
| NC(=O)c1sc(-c2ccnc(N)n2)nc1-c1ccccc1C(F)(F)F | < 14 |

Species: Homo sapiens
Assay: Selectivity ratio of IC50 for CDK2/Cyclin-E (unknown origin) to IC50 for Cdc7/Dbf4 (unknown origin)
Conditions: not given

| Ratio IC50 | Structure (SMILES) |
| --- | --- |
| 11 | O=C1Nc2ccccc2Nc2nc(-c3ccncc3)sc21 |

Test system: not listed separately
Assay: Intrinsic clearance in rat liver microsomes at 1 uM after 30 mins by reverse phase HPLC analysis in presence of NADPH
Assay type: ADME
Conditions: read-out: CLH
Summary of the method: as §1

| microsomal CLint at 1 µM [µL/min/mg] | Structure (SMILES) |
| --- | --- |
| < 14 | NC(=O)c1sc(-c2ccnc(N)n2)nc1-c1ccccc1F |
| 28 | NC(=O)c1sc(-c2ccnc(N)n2)nc1-c1cc(F)ccc1F |
| 26 | CN(C)c1nc(-c2ccnc(N)n2)sc1C(N)=O |
| 69 | NC(=O)c1sc(-c2ccnc(N)n2)nc1-c1cc(Cl)cc(Cl)c1 |

Further lines, the compound ahead of its results:

| Structure (SMILES) | microsomal CLint at 1 µM [µL/min/mg] |
| --- | --- |
| Cc1ccc(-c2nc(-c3ccnc(N)n3)sc2C(N)=O)c(Cl)c1 | 140 |
| NC(=O)c1sc(-c2ccnc(N)n2)nc1-c1ccccc1C(F)(F)F | < 14 |

Biological target: T1, CDC7/DBF4 (Cell division cycle 7-related protein kinase/Activator of S phase kinase) (Homo sapiens, UniProt O00311)
T1 sequence (Q9UBU7 whole entry): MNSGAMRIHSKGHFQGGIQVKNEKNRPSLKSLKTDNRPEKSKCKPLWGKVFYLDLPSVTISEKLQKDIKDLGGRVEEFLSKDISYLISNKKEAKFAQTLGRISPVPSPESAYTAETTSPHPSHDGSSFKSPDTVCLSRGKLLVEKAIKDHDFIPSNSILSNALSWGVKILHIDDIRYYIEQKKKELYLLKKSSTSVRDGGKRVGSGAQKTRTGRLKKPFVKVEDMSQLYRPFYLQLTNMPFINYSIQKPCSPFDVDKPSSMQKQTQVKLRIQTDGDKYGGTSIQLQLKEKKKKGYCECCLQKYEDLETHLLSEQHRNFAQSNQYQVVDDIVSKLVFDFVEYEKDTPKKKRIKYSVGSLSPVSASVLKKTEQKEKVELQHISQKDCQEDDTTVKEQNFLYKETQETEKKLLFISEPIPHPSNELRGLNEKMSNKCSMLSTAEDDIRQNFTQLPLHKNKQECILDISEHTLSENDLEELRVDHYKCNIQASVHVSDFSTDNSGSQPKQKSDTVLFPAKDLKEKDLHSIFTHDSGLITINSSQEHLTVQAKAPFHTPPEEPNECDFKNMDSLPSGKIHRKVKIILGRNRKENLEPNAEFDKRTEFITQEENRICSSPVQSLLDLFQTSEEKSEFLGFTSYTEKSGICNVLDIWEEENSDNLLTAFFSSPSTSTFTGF
T1 sequence (O00311 whole entry): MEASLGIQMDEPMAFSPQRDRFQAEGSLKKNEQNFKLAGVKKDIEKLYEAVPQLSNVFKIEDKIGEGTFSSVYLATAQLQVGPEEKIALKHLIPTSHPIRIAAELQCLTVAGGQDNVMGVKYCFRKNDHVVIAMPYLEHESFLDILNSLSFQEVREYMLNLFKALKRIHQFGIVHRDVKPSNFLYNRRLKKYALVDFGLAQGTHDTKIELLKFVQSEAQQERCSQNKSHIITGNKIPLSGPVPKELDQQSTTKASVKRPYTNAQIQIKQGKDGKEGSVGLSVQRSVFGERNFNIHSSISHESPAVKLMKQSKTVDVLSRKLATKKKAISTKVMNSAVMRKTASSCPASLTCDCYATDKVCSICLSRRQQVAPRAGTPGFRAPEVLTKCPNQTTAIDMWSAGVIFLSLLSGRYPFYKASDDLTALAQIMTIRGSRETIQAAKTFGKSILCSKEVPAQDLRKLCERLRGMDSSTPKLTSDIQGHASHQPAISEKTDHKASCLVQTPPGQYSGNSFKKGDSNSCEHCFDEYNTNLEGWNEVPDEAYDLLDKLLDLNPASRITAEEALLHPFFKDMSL
Assay: Inhibition of Cdc7/Dbf4 in human HCT116 cells assessed as reduction of MCM2 phosphorylation after 14 hrs
Assay type: cell-based, HCT-116
Conditions: not given
Summary of the method: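 HCT-116 cells were exposed to inhibitor across a 22-point dose response for 14 h. They were then immunostained for phospho-serine MCM2 using an Alexa Fluor 488 secondary, with a Hoechst nuclear counterstain. The percentage of cells with phospho-MCM2 signal above a threshold was scored by high-content imaging, and IC50 values were derived from that.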

| IC50 [µM] | Structure (SMILES) |
| --- | --- |
| 1.07 | NC(=O)c1sc(-c2ccnc(N)n2)nc1-c1ccccc1F |
| 11.5 | NC(=O)c1sc(-c2ccncc2)nc1-c1ccc(Cl)cc1Cl |
| 9.93 | COc1nc(-c2ccncc2)sc1C(N)=O |
| 3.62 | NC(=O)c1sc(-c2ccnc(N)n2)nc1-c1cc(F)ccc1F |
| > 50 | NC(=O)c1sc(-c2ccncc2)nc1O |
| 1.87 | CN(C)c1nc(-c2ccnc(N)n2)sc1C(N)=O |
| 23.6 | NC(=O)c1sc(-c2ccncc2)nc1-c1ccccc1 |
| 8.5 | NC(=O)c1sc(-c2ccnc(N)n2)nc1-c1cc(Cl)cc(Cl)c1 |

Further lines, the compound ahead of its results:

| Structure (SMILES) | IC50 [µM] |
| --- | --- |
| Cc1ccc(-c2nc(-c3ccnc(N)n3)sc2C(N)=O)c(Cl)c1 | 1.4 |
| NC(=O)c1sc(-c2ccnc(N)n2)nc1-c1ccccc1C(F)(F)F | 2.04 |

Biological target: Cyclin-dependent kinase 2/cyclin E1 (Homo sapiens, UniProt P24941)
Assay: Inhibition of CDK2/Cyclin-E (unknown origin) using maltose binding protein as substrate by HTRF assay
Assay type: protein-complex assay
Conditions: not given

| IC50 [µM] | Structure (SMILES) |
| --- | --- |
| > 125 | NC(=O)c1sc(-c2ccnc(N)n2)nc1-c1ccccc1F |
| > 125 | CCOC(=O)c1sc(-c2ccncc2)nc1N(C)C |
| 0.7 | NC(=O)c1sc(-c2ccncc2)nc1-c1ccc(Cl)cc1Cl |
| > 125 | CCOC(=O)c1sc(-c2ccccc2)nc1O |
| > 125 | NNC(=O)c1sc(-c2ccncc2)nc1-c1ccccc1 |
| > 125 | CCOC(=O)c1sc(-c2ccncc2)nc1-c1ccc2ccccc2c1 |
| 5.71 | COc1nc(-c2ccncc2)sc1C(N)=O |
| 34.8 | NC(=O)c1sc(-c2ccnc(N)n2)nc1-c1cc(F)ccc1F |
| > 125 | NC(=O)c1sc(-c2ccncc2)nc1O |
| > 125 | CCOC(=O)c1sc(-c2cc(N)ncn2)nc1-c1ccccc1 |
| > 125 | CCOC(=O)c1sc(-c2cccnc2)nc1O |
| > 125 | N#Cc1sc(-c2ccncc2)nc1-c1ccccc1 |
| > 125 | O=C(NO)c1sc(-c2ccncc2)nc1-c1ccccc1 |
| 18.2 | CN(C)c1nc(-c2ccnc(N)n2)sc1C(N)=O |
| > 125 | CCOC(=O)c1sc(-c2ccncc2)nc1-c1cccc(Cl)c1Cl |
| 1.2 | O=C1Nc2ccccc2Nc2nc(-c3ccncc3)sc21 |
| 34.2 | NC(=O)c1sc(-c2ccncc2)nc1-c1ccccc1 |
| > 125 | CCOC(=O)c1sc(-c2ccccn2)nc1O |
| > 125 | NC(=O)c1sc(-c2ccnc(N)n2)nc1-c1cc(Cl)cc(Cl)c1 |
| > 125 | CCOC(=O)c1sc(-c2ccnc(N)c2)nc1-c1ccccc1 |
| > 125 | CCOC(=O)c1sc(-c2ccncc2)nc1-c1ccc(Cl)cc1Cl |

The next lines start with the compound.

| Structure (SMILES) | IC50 [µM] |
| --- | --- |
| CCOC(=O)c1sc(-c2ccncc2)nc1-c1ccc(F)cc1Cl | > 125 |
| CCOC(=O)c1sc(-c2ccncc2)nc1-c1ccccc1O | > 125 |
| O=C(O)c1sc(-c2ccncc2)nc1-c1ccccc1 | > 125 |
| c1ccc(-c2nc(-c3ccncc3)sc2-c2nnco2)cc1 | > 125 |
| CCOC(=O)c1sc(-c2ccncc2)nc1-c1ccc(OC)cc1Cl | > 125 |
| CCOC(=O)c1sc(-c2ccncc2)nc1N | > 125 |
| CCOC(=O)c1sc(-c2ccncc2)nc1OC | > 125 |
| CCOC(=O)c1sc(-c2ccncc2)nc1-c1cccnc1 | > 125 |
| CCOC(=O)c1sc(-c2ccncc2)nc1-c1ccccc1 | > 125 |
| CCOC(=O)c1sc(C(C)(C)C)nc1O | > 125 |
| CCOC(=O)c1sc(-c2cnccn2)nc1O | > 125 |
| CCOC(=O)c1cnc(-c2ccncc2)s1 | > 125 |
| O=C(O)c1sc(-c2ccncc2)nc1O | > 125 |
| CCOC(=O)c1sc(-c2ccncc2)nc1NC | > 125 |
| CCOC(=O)c1sc(-c2ccc(OC)cc2)nc1O | > 125 |
| c1ccc(-c2nc(-c3ccncc3)sc2-c2nn[nH]n2)cc1 | > 125 |
| CCOC(=O)c1sc(-c2ccncc2)nc1-c1ccccc1Cl | > 125 |
| CCOC(=O)c1sc(-c2ccncc2)nc1Nc1ccccc1 | > 125 |
| O=C(NCc1ccccc1)c1sc(-c2ccncc2)nc1O | 52.1 |
| CCOC(=O)c1sc(-c2ccncc2)nc1C | > 125 |
| CCOC(=O)c1sc(-c2ccncc2)nc1NCc1ccccc1 | > 125 |
| Cc1ccc(-c2nc(-c3ccnc(N)n3)sc2C(N)=O)c(Cl)c1 | 7.03 |
| CCOC(=O)c1sc(-c2ccnc(CC)c2)nc1O | > 125 |
| CCOC(=O)c1sc(-c2ccsc2)nc1O | > 125 |
| NC(=O)c1sc(-c2ccnc(N)n2)nc1-c1ccccc1C(F)(F)F | 34.9 |
| CCOC(=O)c1sc(-c2ccnc(N)n2)nc1O | > 125 |
| CNC(=O)c1sc(-c2ccncc2)nc1O | > 125 |
| CN(C)C(=O)c1sc(-c2ccncc2)nc1O | > 125 |

Biological target: T1, CDC7/DBF4 (Cell division cycle 7-related protein kinase/Activator of S phase kinase)
Assay: Inhibition of Cdc7/Dbf4 (unknown origin)-mediated phosphorylation of MCM2 by protein-A luminescent proximity homogenous assay
Assay type: protein-complex assay
Conditions: not given

| IC50 [µM] | Structure (SMILES) |
| --- | --- |
| 0.0178 | NC(=O)c1sc(-c2ccnc(N)n2)nc1-c1ccccc1F |
| 0.669 | CCOC(=O)c1sc(-c2ccncc2)nc1N(C)C |
| 0.0143 | NC(=O)c1sc(-c2ccncc2)nc1-c1ccc(Cl)cc1Cl |
| 46.7 | CCOC(=O)c1sc(-c2ccccc2)nc1O |
| 0.472 | NNC(=O)c1sc(-c2ccncc2)nc1-c1ccccc1 |
| > 125 | CCOC(=O)c1sc(-c2ccncc2)nc1-c1ccc2ccccc2c1 |
| 0.0955 | COc1nc(-c2ccncc2)sc1C(N)=O |
| 0.0328 | NC(=O)c1sc(-c2ccnc(N)n2)nc1-c1cc(F)ccc1F |
| 0.115 | NC(=O)c1sc(-c2ccncc2)nc1O |
| > 125 | CCOC(=O)c1sc(-c2cc(N)ncn2)nc1-c1ccccc1 |
| 32 | CCOC(=O)c1sc(-c2cccnc2)nc1O |
| 10.3 | N#Cc1sc(-c2ccncc2)nc1-c1ccccc1 |
| 1.69 | O=C(NO)c1sc(-c2ccncc2)nc1-c1ccccc1 |
| 0.0205 | CN(C)c1nc(-c2ccnc(N)n2)sc1C(N)=O |
| 0.451 | CCOC(=O)c1sc(-c2ccncc2)nc1-c1cccc(Cl)c1Cl |
| 0.104 | O=C1Nc2ccccc2Nc2nc(-c3ccncc3)sc21 |
| 0.101 | NC(=O)c1sc(-c2ccncc2)nc1-c1ccccc1 |
| > 125 | CCOC(=O)c1sc(-c2ccccn2)nc1O |
| 0.0623 | NC(=O)c1sc(-c2ccnc(N)n2)nc1-c1cc(Cl)cc(Cl)c1 |
| 19.9 | CCOC(=O)c1sc(-c2ccnc(N)c2)nc1-c1ccccc1 |
| 0.973 | CCOC(=O)c1sc(-c2ccncc2)nc1-c1ccc(Cl)cc1Cl |

Continued, compound first:

| Structure (SMILES) | IC50 [µM] |
| --- | --- |
| CCOC(=O)c1sc(-c2ccncc2)nc1-c1ccc(F)cc1Cl | 1.02 |
| CCOC(=O)c1sc(-c2ccncc2)nc1-c1ccccc1O | 3.22 |
| O=C(O)c1sc(-c2ccncc2)nc1-c1ccccc1 | 0.172 |
| c1ccc(-c2nc(-c3ccncc3)sc2-c2nnco2)cc1 | 3.87 |
| CCOC(=O)c1sc(-c2ccncc2)nc1-c1ccc(OC)cc1Cl | 0.855 |
| CCOC(=O)c1sc(-c2ccncc2)nc1N | 4.2 |
| CCOC(=O)c1sc(-c2ccncc2)nc1OC | 17.2 |
| CCOC(=O)c1sc(-c2ccncc2)nc1-c1cccnc1 | 8.29 |
| CCOC(=O)c1sc(-c2ccncc2)nc1-c1ccccc1 | 20.5 |
| CCOC(=O)c1sc(C(C)(C)C)nc1O | > 125 |
| CCOC(=O)c1sc(-c2cnccn2)nc1O | 26.5 |
| CCOC(=O)c1cnc(-c2ccncc2)s1 | 24 |
| O=C(O)c1sc(-c2ccncc2)nc1O | 6.13 |
| CCOC(=O)c1sc(-c2ccncc2)nc1NC | 7.35 |
| CCOC(=O)c1sc(-c2ccc(OC)cc2)nc1O | > 125 |
| c1ccc(-c2nc(-c3ccncc3)sc2-c2nn[nH]n2)cc1 | 0.452 |
| CCOC(=O)c1sc(-c2ccncc2)nc1-c1ccccc1Cl | 0.529 |
| CCOC(=O)c1sc(-c2ccncc2)nc1Nc1ccccc1 | > 125 |
| O=C(NCc1ccccc1)c1sc(-c2ccncc2)nc1O | 11.6 |
| CCOC(=O)c1sc(-c2ccncc2)nc1C | 25.1 |
| CCOC(=O)c1sc(-c2ccncc2)nc1NCc1ccccc1 | 38.3 |
| Cc1ccc(-c2nc(-c3ccnc(N)n3)sc2C(N)=O)c(Cl)c1 | 0.00604 |
| CCOC(=O)c1sc(-c2ccnc(CC)c2)nc1O | 7.5 |
| CCOC(=O)c1sc(-c2ccsc2)nc1O | 29.6 |
| NC(=O)c1sc(-c2ccnc(N)n2)nc1-c1ccccc1C(F)(F)F | 0.0184 |
| CCOC(=O)c1sc(-c2ccnc(N)n2)nc1O | 0.0415 |
| CNC(=O)c1sc(-c2ccncc2)nc1O | 8.98 |
| CN(C)C(=O)c1sc(-c2ccncc2)nc1O | 24.4 |

Biological target: CDC7/DBF4 (Cell division cycle 7-related protein kinase/Activator of S phase kinase) (Homo sapiens) (UniProt Q9UBU7+O00311)
Sequence (O00311 whole entry, looked up): as the sequence (O00311 whole entry) above
Sequence (Q9UBU7 whole entry, looked up): as the sequence (Q9UBU7 whole entry) above
Assay: Ratio of IC50 for Cdc7/Dbf4 in human HCT116 cells to IC50 for Cdc7/Dbf4 (unknown origin)
Assay type: cell-based
Conditions: HCT-116

| Ratio IC50 | Structure (SMILES) |
| --- | --- |
| > 100 | NC(=O)c1sc(-c2ccncc2)nc1-c1ccc(Cl)cc1Cl |
| > 100 | COc1nc(-c2ccncc2)sc1C(N)=O |
| > 100 | NC(=O)c1sc(-c2ccncc2)nc1-c1ccccc1 |
